The source of these data is ChEMBL document CHEMBL1150355, “Design and evaluation of a novel series of 2,3-oxidosqualene cyclase inhibitors with low systemic exposure, relationship between pharmacokinetic properties and ocular toxicity” (Bioorg Med Chem, 2008).

In series [1] the target is T1, Lanosterol synthase (Homo sapiens, UniProt P48449).
T1 sequence (P48449 whole entry): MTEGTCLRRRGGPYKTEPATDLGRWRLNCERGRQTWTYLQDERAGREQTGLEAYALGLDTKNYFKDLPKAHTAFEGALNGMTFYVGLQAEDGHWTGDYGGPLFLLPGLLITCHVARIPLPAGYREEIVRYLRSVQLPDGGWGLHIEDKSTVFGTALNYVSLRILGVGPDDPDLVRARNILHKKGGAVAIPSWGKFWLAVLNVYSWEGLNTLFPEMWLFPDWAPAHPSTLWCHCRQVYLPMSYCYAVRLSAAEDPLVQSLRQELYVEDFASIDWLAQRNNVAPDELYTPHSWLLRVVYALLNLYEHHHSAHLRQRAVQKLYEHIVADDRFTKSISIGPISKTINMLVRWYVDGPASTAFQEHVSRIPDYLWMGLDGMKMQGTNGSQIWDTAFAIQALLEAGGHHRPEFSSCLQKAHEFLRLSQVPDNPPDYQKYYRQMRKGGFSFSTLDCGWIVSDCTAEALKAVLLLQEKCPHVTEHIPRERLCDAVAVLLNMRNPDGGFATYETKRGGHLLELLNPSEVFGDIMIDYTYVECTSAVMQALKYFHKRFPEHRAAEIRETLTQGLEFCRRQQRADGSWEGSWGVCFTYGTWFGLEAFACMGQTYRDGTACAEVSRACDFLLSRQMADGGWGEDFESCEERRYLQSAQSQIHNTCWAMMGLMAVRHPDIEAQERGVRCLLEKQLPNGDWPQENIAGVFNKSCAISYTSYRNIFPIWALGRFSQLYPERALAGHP
As to the kind of experiment: Inhibition of 2,3-oxidosqualene-lanosterol cyclase. In short, it runs like this: (§1)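 HepG2 cells were incubated 24 h with compound in BME with 10% fetal calf serum, then labelled with [14C]mevalonate (7.4 kBq). Lipids were extracted with heptane/isopropanol and separated by TLC. [14C]cholesterol, MES and DES were identified against standards and quantified by phosphorimaging, scoring cholesterol synthesis inhibition together with MES/DES formation.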

The nature of series [2]: Metabolic stability in rat liver microsomes assessed as intrinsic clearance […]. The series is classed as ADME, Microsome.
Series [3] has as its system Rattus norvegicus. The series is described as follows: Inhibition of neosynthetized cholesterol synthesis in OFA rat liver at 2 mg/kg, po after 3 hrs. It is filed as functional. In short, it runs like this:
(§2)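 Male OFA rats dosed orally at 2 mg/kg. Sterol synthesis was labelled by ip [14C]mevalonate (370 kBq) for the final hour, giving 3 h or 8 h total exposure. Lens and liver lipids were extracted with isopropanol, separated by TLC, and cholesterol and MES radioactivity quantified by phosphorimaging. Cholesterol inhibition is relative to vehicle-treated rats, and MES as % of BIBB 515-treated rats (100%).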

Series [4] has as its system Rattus norvegicus. The series is described as follows: Induction of neosynthetized 2,3 mono-epoxysqualene synthesis in OFA rat liver at 2 mg/kg, po after 3 hrs relative to BIBB 515. The series is classed as functional. An outline of the steps:
as §2

Series [5] has as its system Rattus norvegicus. As to the kind of experiment: Inhibition of neosynthetized cholesterol synthesis in OFA rat lens at 2 mg/kg, po after 3 hrs. It is filed as functional. The conditions noted are these: Lens of camera-type eye. In short, it runs like this:
as §2

Series [6] concerns Rattus norvegicus. As to the kind of experiment: Induction of neosynthetized 2,3 mono-epoxysqualene synthesis in OFA rat lens at 2 mg/kg, po after 3 hrs relative to BIBB 515. It is filed as functional, Lens of camera-type eye. An outline of the steps:
as §2

The subject of series [7] is Rattus norvegicus. As to the kind of experiment: Inhibition of neosynthetized cholesterol synthesis in OFA rat liver at 2 mg/kg, po after 8 hrs. The series is classed as functional. In short, it runs like this: as §2
Series [8] relates to Rattus norvegicus. As to the kind of experiment: Induction of neosynthetized 2,3 mono-epoxysqualene synthesis in OFA rat liver at 2 mg/kg, po after 8 hrs relative to BIBB 515. It is filed as functional. An outline of the steps:
as §2

The subject of series [9] is Rattus norvegicus. As to the kind of experiment: Inhibition of neosynthetized cholesterol synthesis in OFA rat lens at 2 mg/kg, po after 8 hrs. The conditions noted are these: Lens of camera-type eye. The series is classed as functional. In short, it runs like this:
as §2

Series [10] deals with Rattus norvegicus. The series is described as follows: Induction of neosynthetized 2,3 mono-epoxysqualene synthesis in OFA rat lens at 2 mg/kg, po after 8 hrs relative to BIBB 515. The series is classed as functional, Lens of camera-type eye. In short, it runs like this: as §2
Series [11] is described as follows: AUC (0 to 6 hrs) in OFA rat at 1 mg/kg, iv. It is filed as ADME, organism-based. Set-up: time < 6 hr, dose 1 mg/kg, route intravenous. The conditions noted are these: plasma. In short, it runs like this:
(§3)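 OFA rats (n = 10) dosed 1 mg/kg by iv bolus via penis vein in 10% DMA/90% PEG200. Plasma and tissue homogenates in borate buffer 0.1 M pH 11.5 were extracted with ethyl ether and analysed by LC. Plasma AUC was computed over 0–6 h.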

A short description of series [12]: Biodistribution in OFA rat liver at 1 mg/kg, iv after 2 hrs. It is filed as ADME, organism-based. More on the design: dose 1 mg/kg, route intravenous. The conditions noted are these: read-out: Drug uptake. An outline of the steps:
as §3

The nature of series [13]: Biodistribution in OFA rat liver at 1 mg/kg, iv after 6 hrs. It is filed as ADME, organism-based. Set-up: dose 1 mg/kg, route intravenous. The conditions noted are these: read-out: Drug uptake. An outline of the steps:
as §3

Series [14] in a line: Biodistribution in OFA rat eyes at 1 mg/kg, iv after 2 hrs. The series is classed as ADME, organism-based. Set-up: dose 1 mg/kg, route intravenous. The conditions noted are these: eye, read-out: Drug uptake. An outline of the steps: as §3
Series [15] in a line: Biodistribution in OFA rat eyes at 1 mg/kg, iv after 6 hrs. More on the design: dose 1 mg/kg, route intravenous. The conditions noted are these: eye, read-out: Drug uptake. It is filed as ADME, organism-based. In short, it runs like this: as §3
Series [16] addresses T2, Lanosterol synthase (Homo sapiens) (UniProt P48449).
T2 sequence (whole entry): T1 sequence (P48449 whole entry)
As to the kind of experiment: Inhibition of 2,3-oxidosqualene-lanosterol cyclase at 200 nM. In short, it runs like this: as §1

Series [17] deals with Rattus norvegicus. As to the kind of experiment: Ocular toxicity in Sprague-Dawley rat assessed as opacification of anterior lens at 30 mg/kg, po administered once daily for 21 days. It is filed as organism-based, Lens of camera-type eye. Set-up: dose 30 mg/kg, route oral. The conditions noted are these: in vivo, 504 h. In short, it runs like this: (§4)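 Sprague–Dawley rats (male and female, n = 3) were dosed orally once daily for 21 days. Anterior lens opacification was scored from 0 to 6 (4 marked, 5 very marked, 6 severe), with histological examination of the eye.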

Series [18] has as its system Rattus norvegicus. As to the kind of experiment: Ocular toxicity in Sprague-Dawley rat assessed as opacification of anterior lens at 2 mg/kg, po administered once daily for 21 days. Set-up: dose 2 mg/kg, route oral. It is filed as organism-based, Lens of camera-type eye. The conditions noted are these: in vivo, 504 h. An outline of the steps: as §4
Series [19] relates to Rattus norvegicus. As to the kind of experiment: Inhibition of 2,3-oxidosqualene-lanosterol cyclase in male Sprague-Dawley rat assessed as 2,3 mono-epoxysqualene appearance in liver at 2 mg/kg, po administered once daily for 21 days. The series is classed as functional, organism-based. More on the design: dose 2 mg/kg. An outline of the steps:
(§5)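 Sprague–Dawley rats (3 per sex) were dosed orally once daily for 21 days. On day 21, 3 h after the last dose, rats were sacrificed and hepatic lipids extracted and separated by TLC. MES was visualised with 5% phosphomolybdic acid in isopropanol, and MES mass quantified by densitometry.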

The subject of series [20] is Rattus norvegicus. The series is described as follows: Inhibition of 2,3-oxidosqualene-lanosterol cyclase in female Sprague-Dawley rat assessed as 2,3 mono-epoxysqualene appearance in liver at 2 mg/kg, po administered once daily for 21 days. More on the design: dose 2 mg/kg. The series is classed as functional, organism-based. In short, it runs like this:
as §5

Series [21] has as its system Rattus norvegicus. The series is described as follows: Inhibition of 2,3-oxidosqualene-lanosterol cyclase in male Sprague-Dawley rat assessed as 2,3 mono-epoxysqualene appearance in liver at 10 mg/kg, po administered once daily for 21 days. It is filed as functional, organism-based. Set-up: dose 10 mg/kg. In short, it runs like this:
as §5

The subject of series [22] is Rattus norvegicus. As to the kind of experiment: Inhibition of 2,3-oxidosqualene-lanosterol cyclase in female Sprague-Dawley rat assessed as 2,3 mono-epoxysqualene appearance in liver at 10 mg/kg, po administered once daily for 21 days. The series is classed as functional, organism-based. More on the design: dose 10 mg/kg. In short, it runs like this:
as §5

In series [23] the test system is Rattus norvegicus. The series is described as follows: Inhibition of 2,3-oxidosqualene-lanosterol cyclase in male Sprague-Dawley rat assessed as 2,3 mono-epoxysqualene appearance in liver at 30 mg/kg, po administered once daily for 21 days. It is filed as functional, organism-based. Set-up: dose 30 mg/kg. In short, it runs like this: as §5
Series [24] concerns Rattus norvegicus. The series is described as follows: Inhibition of 2,3-oxidosqualene-lanosterol cyclase in female Sprague-Dawley rat assessed as 2,3 mono-epoxysqualene appearance in liver at 30 mg/kg, po administered once daily for 21 days. The series is classed as functional, organism-based. More on the design: dose 30 mg/kg. In short, it runs like this: as §5

The source made the active and inactive calls. The calls are words filed in the database; no cut-off is given here. Some results are limits rather than exact numbers.

For `N#Cc1ccc(S(=O)(=O)NCCc2ccc(C(O)c3cccnc3)cc2)cc1` (racemic), in series [1], the EC50 amounted to 0.1 µM. That is a sub-micromolar value.
In [1], `CN(C)Cc1ccc(CN2CCN(C(=O)c3ccc(OC(F)(F)F)cc3)CC2)cc1` registered an IC50 of 0.02 µM. For the same compound, the intrinsic metabolic clearance (CLint scaled) in series [2] was determined as 3.6 mL/min/g. Moreover, the inhibition in vivo at 2 mg/kg in series [3] is 83%; in [5], 64%; in [7] it was 69%; in [9], 66%. Also, the Activity is 100% in series [4], 175% in series [6], 241% in series [8] and 51% in series [10]. The AUC(0-t) at 6 h in series [11] amounted to 362 ng·h/mL. Moreover, the concentration at 2 h turned out to be 2420 ng/g in series [12] and 260 ng/g in series [14]. Besides, the figures for the concentration at 6 h in series [13] and in series [15] were 1320 ng/g and 194 ng/g, respectively.
For `Cn1cc(-c2ccc(CN3CCN(C(=O)c4ccc(Cl)cc4)CC3)cc2)cn1`, the outcome in series [16] was inactive.
For the compound `O=C(c1ccc(Cl)cc1)N1CCN(Cc2ccc(-c3ccn[nH]3)cc2)CC1`, the result in series [16] was inactive.
As for `Cc1nc(-c2ccc(CN3CCN(C(=O)c4ccc(Cl)cc4)CC3)cc2)no1`, in [16], the result was inactive.
Turning to `CN(C)Cc1ccc(-c2ccc(CCNS(=O)(=O)c3ccc(C#N)cc3)cc2)cc1`, the IC50 in [1] is 0.028 µM. Further, the intrinsic metabolic clearance (CLint scaled) in series [2] was determined as 9.9 mL/min/g. This compound registered an inhibition in vivo at 2 mg/kg in series [3] of 47%. For the same compound, the Activity in series [4] turned out to be 6%.
Regarding `O=C(c1ccc(Cl)cc1)N1CCN(Cc2ccc(-n3ccnc3)cc2)CC1`, in [1], the IC50 worked out at 0.032 µM. In [2], the CLint scaled came out at 0.2 mL/min/g. The inhibition in vivo at 2 mg/kg stood at 85% in series [3], 76% in series [5], 20% in series [7] and 0% in series [9]. Also, the Activity in series [4] is recorded as 156%; in series [6], 104%; in series [8], 85%; in [10], 51%; in series [17], “Toxic”; in series [18], “Non-toxic”. Moreover, the Activity entry is “Non-toxic” in series [19]; “Toxic” in series [20]; “Toxic” in series [21]; “Toxic” in series [22]; “Toxic” in series [23]; “Toxic” in series [24]. This compound came in with an AUC(0-t) at 6 h in [11] of 534 ng·h/mL. The concentration at 2 h in [12] was determined as 2010 ng/g; in series [14] it was 65 ng/g. Besides, the concentration at 6 h in series [13] is 660 ng/g; in series [15] it was below 10 ng/g.
Turning to `O=S(=O)(NCCc1ccc(-c2ccc(CN3CCCC3)cc2)cc1)c1ccc(Cl)cc1`, the IC50 in series [1] worked out at 0.063 µM.
Turning to `CN(C)Cc1cccc(-c2ccc(CCNS(=O)(=O)c3ccc(C#N)cc3)cc2)c1`, the outcome in series [16] was inactive.
Regarding `O=C(N1CCN(Cc2ccc(-n3ccnc3)cc2)CC1)C(F)(F)F`, in series [16], the outcome was inactive.
